Calls of active or inactive are those of the source. The calls are words filed in the database; no cut-off is given here.
Experiments:
SH-SY5Y [1] = test: Antiproliferative activity against human SH-SY5Y cells assessed as cell viability at 40 uM after 48 hrs relative to control; format: functional; details: read-out: Activity
How it was run: (§1)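 Single fixed concentration of 40 µM against HeLa or SH-SY5Y cells; viability given as mean ± S.E.M., n = 8 from two separate experiments.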

HeLa [2] = test: Antiproliferative activity against human HeLa cells assessed as cell viability at 40 uM after 48 hrs relative to control; format: functional; details: read-out: Activity; how it was run: as §1
HeLa [3] = test: Inhibition of TNFalpha-induced NFkappaB activation assessed as TNFalpha-induced transcription level in human HeLa cells at 30 uM incubated for 6 hrs by luciferase reporter gene assay; format: cell-based; design: scale not given: the % may be the effect or the level left
How it was run: (§2)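 HeLa NF-κB luciferase reporter: cells plated at 5 × 10³/well; after 8 h, TNFα (20 ng/mL) applied for 6 h with or without compound. Firefly luciferase normalized to pRLTK Renilla by dual-luciferase read-out; n = 6–11 from 3–6 experiments.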

SH-SY5Y [4] = test: Antiproliferative activity against human SH-SY5Y cells assessed as cell viability after 48 hrs; format: functional, cell-based
HeLa [5] = test: Antiproliferative activity against human HeLa cells assessed as cell viability after 48 hrs; format: functional, cell-based
Tubulin (Homo sapiens) [6] = target: T1, Tubulin (Homo sapiens) (UniProt P68371+Q9H4B7+P0DPH7+P68366+Q13509+Q71U36+P04350+Q3ZCM7+P07437+P68363+Q9BQE3+Q6PEY2+Q13885+Q9BVA1+Q9BUF5); test: Inhibition of tubulin (unknown origin) polymerization up to 60 uM; format: protein-complex assay
How it was run: (§3)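 Cell-free fluorescence-based tubulin polymerization kit; compound tested from 10 µM up to 60 µM.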

HeLa [7] = test: Cell cycle arrest in human HeLa cells at IC50 to 2 times IC50 after 8 hrs by FACS analysis; format: functional, cell-based
How it was run: (§4)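 HeLa cells seeded at 6 × 10⁵ cells/well, starved overnight, then exposed at IC50, 2× and 3× IC50 for 8 h or 16 h. Cells fixed in 70% EtOH overnight at −20 °C, then RNase-treated (100 µg/mL, 1 h, 37 °C) before cell-cycle phase analysis.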

HeLa [8] = test: Cell cycle arrest in human HeLa cells assessed as accumulation at […] phase at IC50 to 2 times IC50 after 16 hrs by FACS analysis; format: functional, cell-based; how it was run: as §4
Tubulin (Homo sapiens) [9] = target: T1, Tubulin (Homo sapiens); test: Inhibition of tubulin polymerization in human HeLa cells assessed as increase in soluble fraction incubated for 16 hrs by cellular assay; format: cell-based
How it was run: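 HeLa cells exposed 16 h; proteins extracted in presence of paclitaxel, pelletable and soluble fractions separated and resolved by SDS–PAGE.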

HeLa [10] = test: Potentiation of TNFalpha-induced NFkappaB activation in human HeLa cells at 3 uM incubated for 6 hrs by luciferase reporter gene assay; format: cell-based; how it was run: as §2
Tubulin (Homo sapiens) [11] = target: T1, Tubulin (Homo sapiens); test: Inhibition of tubulin (unknown origin) polymerization at 10 uM; format: protein-complex assay; how it was run: as §3

SMILES | viability at 40 µM (SH-SY5Y [1]) | viability at 40 µM (HeLa [2]) | Activity (HeLa [3]) | IC50 (SH-SY5Y [4]) | IC50 (HeLa [5]) | Activity (Tubulin (Homo sapiens) [6]) | Activity (HeLa [7]) | Activity (HeLa [8]) | inhibition (Tubulin (Homo sapiens) [9]) | fold change (FC) (HeLa [10]) | Activity (Tubulin (Homo sapiens) [11]) | inhibition (Tubulin (Homo sapiens) [6])
Oc1ccc(/C=C/n2cc(/C=C/c3ccccc3)nn2)cc1 | 48% | 50.7% | 88.9% |  |  |  |  |  |  |  |  | 
Oc1ccc(/C=C/n2cc(/C=C/c3ccc(O)c(O)c3)nn2)cc1 | 60.4% | 60.1% | 124% |  |  |  |  |  |  |  |  | 
COc1cc(/C=C/n2cc(/C=C/c3cc(OC)c(OC)c(OC)c3)nn2)ccc1O | 23.5% | 23% | 27.5% | 7.8 µM | 13.6 µM | inactive | inactive | Active | inactive |  |  | 
COc1ccc(/C=C/c2cn(/C=C/c3ccccc3)nn2)cc1 | 126% | 69.2% | 74.5% |  |  |  |  |  |  |  |  | 
COc1cc(/C=C/c2cn(/C=C/c3ccccc3)nn2)ccc1O | 110% | 79.5% | 138% |  |  |  |  |  |  |  |  | 
Oc1ccc(/C=C/c2cn(/C=C/c3ccc(O)cc3)nn2)cc1 | 49.6% | 55.3% | 112% |  |  |  |  |  |  |  |  | 
Oc1ccc(/C=C/c2cn(/C=C/c3ccccc3)nn2)cc1 | 70.6% | 39.5% | 85.4% |  |  |  |  |  |  |  |  | 
COc1cc(/C=C/c2cn(/C=C/c3ccc(O)c(OC)c3)nn2)ccc1O | 36.1% | 50.5% | 48% | 17.8 µM | 36.4 µM | inactive |  |  | inactive | 2 |  | 
COc1cccc(/C=C/c2cn(/C=C/c3cccc(OC)c3)nn2)c1 | 71.4% | 92.8% | 71% |  |  |  |  |  |  |  |  | 
COc1cc(/C=C/C(=O)CC(=O)/C=C/c2ccc(O)c(OC)c2)ccc1O [CURCUMIN] | 22.6% | 42.5% | 60.5% | 16.1 µM | 21.8 µM |  | inactive | Active | inactive |  | inactive | Active
COc1cccc(/C=C/n2cc(/C=C/c3ccc(O)c(O)c3)nn2)c1 | 27.7% | 16.6% | 97% | 17 µM | 18.7 µM |  |  |  |  |  |  | 
COc1cccc(/C=C/c2cn(/C=C/c3ccc(O)cc3)nn2)c1 | 37.9% | 30.4% | 61.5% | 9 µM | 17.2 µM |  |  |  |  |  |  | 
COc1cc(/C=C/c2cn(/C=C/c3ccccc3)nn2)cc(OC)c1OC | 69.2% | 52.1% | 65.3% |  |  |  |  |  |  |  |  | 
COc1ccc(/C=C/c2cn(/C=C/c3ccc(O)cc3)nn2)cc1 | 25.7% | 66.3% | 131% | 11.3 µM | 34 µM |  |  |  |  |  |  | 
COc1cccc(/C=C/n2cc(/C=C/c3ccc(O)cc3)nn2)c1 | 68.9% | 41.9% | 94.3% |  |  |  |  |  |  |  |  | 
COc1cccc(/C=C/c2cn(/C=C/c3ccccc3)nn2)c1 | 88.7% | 93.9% | 87% |  |  |  |  |  |  |  |  | 
C(=C\c1cn(/C=C/c2ccccc2)nn1)/c1ccccc1 | 118% | 70% | 79.9% |  |  |  |  |  |  |  |  | 
COc1cccc(/C=C/n2cc(/C=C/c3ccccc3)nn2)c1 | 107% | 82.1% | 76.1% |  |  |  |  |  |  |  |  | 
COc1cccc(/C=C/n2cc(/C=C/c3ccc(O)c(OC)c3)nn2)c1 | 66.3% | 66.9% | 57% |  |  |  |  |  |  |  |  | 
COc1cc(/C=C/n2cc(/C=C/c3ccc(O)cc3)nn2)ccc1O | 50.3% | 83.5% | 73.2% |  |  |  |  |  |  |  |  | 
Oc1ccc(/C=C/c2cn(/C=C/c3ccccc3)nn2)cc1O | 40.1% | 18.4% | 167% |  |  |  |  |  |  |  |  | 
COc1ccc(/C=C/c2cn(/C=C/c3cccc(OC)c3)nn2)cc1 | 52% | 55.1% | 81.3% |  |  |  |  |  |  |  |  | 
COc1ccc(/C=C/c2cn(/C=C/c3ccc(O)c(OC)c3)nn2)cc1O | 18.1% | 7.9% | 15.3% | 6.9 µM | 11.7 µM | inactive | inactive | Active | inactive |  |  | 
COc1cc(/C=C/c2cn(/C=C/c3ccc(O)cc3)nn2)ccc1O | 55.4% | 56.8% | 96% |  |  |  |  |  |  |  |  | 
COc1cc(/C=C/n2cc(/C=C/c3ccccc3)nn2)ccc1O | 86.7% | 84.3% | 144% |  |  |  |  |  |  |  |  | 
COc1ccc(/C=C/c2cn(/C=C/c3ccc(O)c(OC)c3)nn2)cc1 | 50% | 67.9% | 146% |  |  |  |  |  |  |  |  | 
COc1cccc(/C=C/c2cn(/C=C/c3ccc(O)c(OC)c3)nn2)c1 (mixture of isomers) | 65.3% | 38.7% | 88.9% |  |  |  |  |  |  |  |  | 
COc1cc(/C=C/c2cn(/C=C/c3ccc(O)cc3)nn2)cc(OC)c1OC | 21.3% | 19.2% | 14.6% | 1.7 µM | 1.5 µM | inactive | inactive | Active | inactive |  |  | 
COc1cccc(/C=C/n2cc(/C=C/c3cc(OC)c(OC)c(OC)c3)nn2)c1 | 99.9% | 77.9% | 42.2% |  |  | inactive |  |  | inactive |  |  | 
